Reference: ChEMBL document CHEMBL5038671, “Hydrophobic Tagging-Induced Degradation of PDEδ in Colon Cancer Cells” (ACS Med Chem Lett, 2022)

How the values were obtained:
[1] = tested on: SW480; experiment: Antiproliferative activity against human SW480 cells assessed as cell growth inhibition and measured after 72 hrs by CCK8 assay; settings: SW480, 72 h
[2] = tested on: HCT-116; experiment: Antiproliferative activity against human HCT-116 cells assessed as cell growth inhibition and measured after 72 hrs by CCK8 assay; settings: HCT-116, 72 h
[3] = molecular target: Retinal rod rhodopsin-sensitive cGMP 3',5'-cyclic phosphodiesterase subunit delta (Homo sapiens, UniProt O43924); experiment: Binding affinity to PDE delta (unknown origin) assessed as dissociation constant measured after 2 hrs by fluorescence polarization assay
[4] = tested on: SW480; experiment: Down regulation of p-ERK expression in human SW480 cells measured for 24 hrs by western blot analysis; type: functional, cell-based
Summary of the method: (§1)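 PDEδ downstream proteins examined in SW480 cells treated 24 h, by Western blot; blots repeated at least three times, bar graphs as mean ± SD.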

[5] = tested on: SW480; experiment: Down regulation of p-Akt expression in human SW480 cells measured for 24 hrs by western blot analysis; type: functional, cell-based; summary of the method: as §1
[6] = tested on: SW480; experiment: Antiproliferative activity against human SW480 cells assessed as apoptosis induction at 30 uM measured for 24 hrs by Annexin V-FITC/PI staining based flow cytometry analysis (reference value: 46%); type: functional
[7] = tested on: SW480; experiment: Antiproliferative activity against human SW480 cells assessed as apoptosis induction at 40 uM measured for 24 hrs by Annexin V-FITC/PI staining based flow cytometry analysis (reference value: 46%); type: functional
[8] = tested on: SW480; experiment: Antiproliferative activity against human SW480 cells assessed as apoptosis induction at 50 uM measured for 24 hrs by Annexin V-FITC/PI staining based flow cytometry analysis (reference value: 46%); type: functional

Retinal rod rhodopsin-sensitive cGMP 3',5'-cyclic phosphodiesterase subunit delta, sequence (O43924 whole entry): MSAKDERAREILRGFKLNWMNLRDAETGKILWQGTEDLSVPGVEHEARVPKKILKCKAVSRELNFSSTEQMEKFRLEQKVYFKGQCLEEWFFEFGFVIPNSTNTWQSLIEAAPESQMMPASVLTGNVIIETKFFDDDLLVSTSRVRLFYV

Cc1ccc(-n2nc3c(=O)n(CCCC(=O)NCCCCNC(=O)CC45CC6CC(CC(C6)C4)C5)nc(C)c3c2C)cc1
IC50 [1]: 7 µM | IC50 [2]: 50.7 µM

Cc1ccc(-n2nc3c(=O)n(CCCC(=O)NCCNC(=O)CC45CC6CC(CC(C6)C4)C5)nc(C)c3c2C)cc1
IC50 [1]: 10 µM | IC50 [2]: 20.4 µM

Cc1ccc(-n2nc3c(=O)n(CCCC(=O)NCCCCCC(=O)NCC45CC6CC(CC(C6)C4)C5)nc(C)c3c2C)cc1
IC50 [1]: > 100 µM | IC50 [2]: 32.5 µM

Cc1ccc(-n2nc3c(=O)n(CCCC(=O)NCCc4ccc(NC(=O)CCCCCCNC(=O)CC56CC7CC(CC(C7)C5)C6)cc4)nc(C)c3c2C)cc1
IC50 [1]: > 100 µM | IC50 [2]: > 100 µM

Cc1ccc(-n2nc3c(=O)n(CCCC(=O)NC45CC6CC(CC(C6)C4)C5)nc(C)c3c2C)cc1
IC50 [1]: > 100 µM | IC50 [2]: > 100 µM

Cc1ccc(-n2nc3c(=O)n(CCCC(=O)NCCc4ccc(NC(=O)CCCCCCCCCC(=O)NCC56CC7CC(CC(C7)C5)C6)cc4)nc(C)c3c2C)cc1
IC50 [1]: 14 µM | IC50 [2]: > 100 µM | Ki [3]: > 1000 nM

Cc1ccc(-n2nc3c(=O)n(CCCC(=O)NCCCCCCCCNC(=O)CC45CC6CC(CC(C6)C4)C5)nc(C)c3c2C)cc1
IC50 [1]: 5.6 µM | IC50 [2]: 17.7 µM

Cc1ccc(-n2nc3c(=O)n(CCCC(=O)NCCCCCCNC(=O)CC45CC6CC(CC(C6)C4)C5)nc(C)c3c2C)cc1
IC50 [1]: 4.8 µM | IC50 [2]: 7.7 µM | Activity [4]: Dose-Dependent Effect | Activity [5]: Dose-Dependent Effect | Activity [6]: 15.23% | Activity [7]: 83.67%

Cc1ccc(-n2nc3c(=O)n(CCCC(=O)NCCc4ccc(NC(=O)CCCC(=O)NCC56CC7CC(CC(C7)C5)C6)cc4)nc(C)c3c2C)cc1
IC50 [1]: 19.8 µM | IC50 [2]: 39 µM

Cc1ccc(-n2nc3c(=O)n(CCCC(=O)NCCc4ccc(NC(=O)CCCCCC(=O)NCC56CC7CC(CC(C7)C5)C6)cc4)nc(C)c3c2C)cc1
IC50 [1]: > 100 µM | IC50 [2]: > 100 µM

Cc1ccc(-n2nc3c(=O)n(CCCC(=O)NCCOCCOCCNC(=O)CC45CC6CC(CC(C6)C4)C5)nc(C)c3c2C)cc1
IC50 [1]: 5.4 µM | IC50 [2]: 18.5 µM

Cc1ccc(-n2nc3c(=O)n(CCCC(=O)NCC(C)c4ccccc4)nc(C)c3c2C)cc1 (centres undefined)
IC50 [1]: 18.3 µM | IC50 [2]: 82.4 µM | Activity [8]: 5.4%

Cc1ccc(-n2nc3c(=O)n(CCCC(=O)NCC45CC6CC(CC(C6)C4)C5)nc(C)c3c2C)cc1
IC50 [1]: > 100 µM | IC50 [2]: > 100 µM

Cc1ccc(-n2nc3c(=O)n(CCCC(=O)NCCCC(=O)NCC45CC6CC(CC(C6)C4)C5)nc(C)c3c2C)cc1
IC50 [1]: 8 µM | IC50 [2]: 11.4 µM
